Bioassay records from PubChem.
PRMT1 FP inh = PRMT1 (human) inhibition, primary screen | hit rate 1.3% among 370,000 | Q99873 | inhibition, % at 2.79 µM | recombinant PRMT1, activity-based probe fluorescence polarization;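 active = inhibition above about 21% made by adding two undisclosed values, limit read from the data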
Target sequence (Q99873 whole entry, looked up): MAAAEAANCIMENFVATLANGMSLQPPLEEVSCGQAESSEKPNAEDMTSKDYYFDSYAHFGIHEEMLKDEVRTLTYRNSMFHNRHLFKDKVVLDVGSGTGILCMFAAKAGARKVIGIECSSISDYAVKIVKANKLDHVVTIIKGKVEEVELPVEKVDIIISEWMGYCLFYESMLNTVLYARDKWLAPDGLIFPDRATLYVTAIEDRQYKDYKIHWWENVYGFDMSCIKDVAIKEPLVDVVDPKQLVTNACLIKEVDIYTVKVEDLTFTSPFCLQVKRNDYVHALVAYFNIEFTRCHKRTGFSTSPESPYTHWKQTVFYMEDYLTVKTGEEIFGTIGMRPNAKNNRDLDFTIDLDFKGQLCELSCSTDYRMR
rCAG binder = molecules binding r(CAG) RNA repeats; hit rate 1.3% among 370,000; inhibition, % at 3 µM; r(CAG) RNA repeat, TO-PRO-1 dye displacement fluorescence; AID 651821;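 active = inhibition above the plate cutoff, the mean of all test compounds on that plate plus 3 SD, cut at about 35% in these data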;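 note: 0% = DMSO alone and 100% = 100 µM mitoxantrone as full dye displacement; higher means more dye released from RNA so lower well fluorescence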
mABHD4 FP = inhibits mouse alpha/beta hydrolase domain 4. Q8VD66. purified mABHD4, FP-Rh probe fluorescence polarization. inhibition, % at 8.92 µM. hit rate 0.54% among 370,000. AID 720543;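 active = inhibition exceeding the mean over every tested compound plus 3 SD, cut at about 30% in these data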;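 note: 0% = plate median of compound wells and 100% = S159A mutant with DMSO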
Target sequence (Q8VD66 whole entry, looked up, the tested form may be a part): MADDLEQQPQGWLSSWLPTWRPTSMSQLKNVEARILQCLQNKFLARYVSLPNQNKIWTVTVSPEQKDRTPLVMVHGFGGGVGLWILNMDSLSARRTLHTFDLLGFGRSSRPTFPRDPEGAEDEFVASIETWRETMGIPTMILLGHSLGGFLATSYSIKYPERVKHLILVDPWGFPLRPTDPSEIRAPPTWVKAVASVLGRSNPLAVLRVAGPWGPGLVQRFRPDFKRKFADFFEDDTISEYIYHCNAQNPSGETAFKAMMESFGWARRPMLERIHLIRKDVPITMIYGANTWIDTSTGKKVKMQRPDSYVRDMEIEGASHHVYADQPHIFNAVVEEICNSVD
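Material: mouse ABHD4 enzyme, wild type; Benchmarks: S159A mutant high control, sample median low control; Buffer or medium: HEPES pH 7.0, NaCl, Pluronic buffer; Signal: fluorescence polarization; Read-out: percent inhibition of probe binding, normalized to plate controls; Timing: pre-incubation 45 min, probe exposure 60 min, at 25 °C; Dosing: 8.92 µM, single dose.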
TCR-CD3 inh = inhibitors of human TCR-CD3 interaction; TAMRA-labeled TCR probe fluorescence, biochemical; hit rate 0.37% among 360,000; inhibition, % at 9.4 µM;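 note: recombinant mutant TCR 2C K166C tagged with TAMRA read by polarization; 0% = receptor in buffer alone and 100% = receptor with positive control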
SIAE inh = blocks human sialic acid acetylesterase | hit rate 0.69% among 370,000 | SIAE FP-Rh probe binding, fluorescence polarization | AID 1053197 | inhibition, % at 9.66 µM;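 active = inhibition above a cutoff: mean of compounds within the control limits plus 3 SD of those, cut at about 17% in these data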;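 note: 0% = plate median of compound wells and 100% = probe without SIAE protein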
BSA TAMRA ctr = BSA probe counter-screen for TCR-CD3 inhibitors; TAMRA-labeled BSA probe fluorescence counterscreen; shares compounds with TCR-CD3 inh; inhibition, % at 9.4 µM; hit rate 10% among 1,200; AID 652035; in the data active = inhibition above about 23%;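 note: 0% = buffer low control and 100% = reference high control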
TCR-CD3 inh conf = confirmation of human TCR-CD3 interaction inhibitors. TAMRA-labeled TCR probe fluorescence binding assay. inhibition, % at 9.4 µM. hit rate 48% among 1,200. shares compounds with TCR-CD3 inh
rCAG bind conf = r(CAG) RNA repeat binding, confirmation; shares compounds with rCAG binder; TO-PRO-1 dye displacement fluorescence; inhibition, % at 3 µM; hit rate 70% among 4,300; AID 652065;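 active = inhibition above a per-plate cutoff, the mean inhibition of sample wells plus 3 SD, cut at about 35% in these data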;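 note: loss of TO-PRO-1 fluorescence as compound displaces dye from 1x1 AA loop RNA; 0% = DMSO only wells and 100% = 100 µM mitoxantrone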
dCAG dye counter = disrupts DNA CAG TO-PRO-1 complex, flagging rCAG hits. shares compounds with rCAG binder. d(CAG) DNA oligo TO-PRO-1 dye displacement, fluorescence. inhibition, % at 3 µM. hit rate 94% among 4,300. AID 652068;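 active = inhibition above its plate's cutoff, the mean test-well inhibition plus 3 SD, cut at about 4.8% in these data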;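 note: 0% = DNA dye mix with DMSO and 100% = 100 µM mitoxantrone; hits displace the dye from DNA and so lower well fluorescence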
PRMT1 inh conf = confirmation of human PRMT1 inhibitors; shares compounds with PRMT1 FP inh; hit rate 42% among 3,300; recombinant His-PRMT1, activity-based probe fluorescence polarization; inhibition, % at 2.79 µM;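 active = mean inhibition across replicates above the hit cutoff derived for the earlier primary screen, cut at about 22% in these data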
mABHD4 conf = confirmation of mouse ABHD4 inhibitors | AID 720658 | inhibition, % at 8.92 µM | purified mABHD4, FP-Rh probe fluorescence polarization | shares compounds with mABHD4 FP | hit rate 55% among 1,800;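 active = mean inhibition across replicates above the hit cutoff set in the primary screen, cut at about 30% in these data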;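 note: 0% = wild-type ABHD4 with DMSO and 100% = catalytically dead S159A mutant with DMSO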
SIAE confirm = human SIAE inhibition, confirmation. shares compounds with SIAE inh. SIAE FP-Rh activity-based probe, fluorescence polarization. inhibition, % at 9.66 µM. hit rate 13% among 2,300. AID 1117263;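 active = mean inhibition of the replicates above the hit cutoff set in the primary screen, cut at about 17% in these data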;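 note: 0% = SIAE with DMSO and probe and 100% = probe without SIAE; inhibitors lower polarization as more probe stays unbound to SIAE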
Active calls of the source: *; . = not tested or not shown; + = active, no number. Most compounds without a hit are left out; they make up all but 3.3% or so of the library. Cut-off read from the data, not from the text of the source, unless noted: active = inhibition above about 19%; inactive = the rest.

SMILES	PRMT1 FP inh	rCAG binder	mABHD4 FP	TCR-CD3 inh	SIAE inh	BSA TAMRA ctr	TCR-CD3 inh conf	SIAE confirm	others
COc1cccc(OCC(=O)NNC(=O)c2ccc3ccccc3c2O)c1	8	22	23	44*	19*	-6	39*	0
CN(C)c1ccc(C=Cc2nccc3ccccc23)cc1	139*	-72	112*	157*	131*	145*	88*	20*	PRMT1 inh conf=61*;mABHD4 conf=85*
Cc1ccc(N(C)c2nc(N)nc(N)c2N=O)cc1	173*	-74	85*	197*	52*	+	198*	95*
Cc1[nH]c2ccccc2c1CC#N	-4	5	-8	3	-5	.	.	.
CC(C)(C)N1Cc2nnn(CC3CCCCC3)c2-c2cc(F)ccc2S1(=O)=O	-1	1	-2	.	-1	.	.	.
Cc1ccc(CN2CCCCC(NC(=O)c3ccccc3)C2=O)cc1 (stereo unspecified)	5	4	7	.	2	.	.	.
CN(C)c1cccc(-c2cnc(N3CCC(C(N)=O)CC3)nc2)c1	4	.	6	.	6	.	.	.
O=C(CN1C(=O)CNC1=O)Nc1ccc(Cl)cc1	-4	2	-7	2	0	.	.	.
Cn1c(O)c(/C=N/NC(=O)c2cc3ccccc3cc2O)c2ccccc21	3	95*	40*	50*	23*	-13	53*	10	rCAG bind conf=90*;dCAG dye counter=75*;mABHD4 conf=44*
Cc1[nH][nH]c(=O)c1C(c1ccc(-c2ccc(C(=O)O)cc2)o1)c1c(C)[nH][nH]c1=O	18	3	3	0	12	.	.	.
CC1(c2nnnn2-c2ccc3ccccc3c2)CSCC(=O)N1C1CC1 (stereo unspecified)	-1	2	3	.	2	.	.	.
c1ccc(-c2nnc3n2N=C(c2ccc4ccccc4c2)CS3)nc1	15	2	-3	.	-2	.	.	.
CCn1c(CSc2nnc(-c3ccncc3)n2C)nc2cc(C(=O)O)ccc21	1	2	23	89*	28*	155*	109*	39*
O=C(Nc1ccc(O)cc1)/C(=C\C=C\c1ccccc1)NC(=O)c1ccccc1	3	7	-1	-1	1	.	.	.
Oc1ccc(NCc2cccc(OCc3ccc(F)cc3)c2)cc1	7	7	49*	25*	40*	5	4	8	mABHD4 conf=15
CC1CN(c2nc3ccccc3nc2SCC(=O)N2CCN(S(=O)(=O)c3ccccc3)CC2)CC(C)O1 (stereo unspecified)	2	9	-3	.	-5	.	.	.
COc1ccc(CC(N)c2csc(NC(=O)Nc3ccc(OC)cc3)n2)cc1 (stereo unspecified)	-4	34	5	-11	9	.	.	.
CC(C)CN1C(=O)c2ccc(C(=O)Nc3ccc(O)cc3C(=O)O)cc2C1=O	1	16	0	6	-10	.	.	.
CCC(CNc1cc(OC)cc2cccnc12)NC1CCCCC1 (stereo unspecified)	32*	3	89*	126*	48*	17	14	12	mABHD4 conf=26
CN(C)C(=O)c1cccc(-c2cnc3c(NC=O)cc(-c4ccccc4N(C)C)cn23)c1	137*	-75	74*	42*	29*	21	16	2	PRMT1 inh conf=29*;mABHD4 conf=71*
COc1cc(C=NNC(=O)Cn2nc(C)cc2C)ccc1OC(=O)C1CC1	-75	-2	20	30*	20*	1	4	0
O=C(O)/C(=C\c1ccco1)NC(=O)c1ccc(Br)o1	11	-1	16	0	10	.	.	.
O=C(NCc1ccc(F)c(F)c1)C1C2C=CC3(CN(Cc4ccccc4)C(=O)C13)O2 (stereo unspecified)	-2	3	4	.	0	.	.	.
Oc1ccc(NCc2cccc(OCc3ccccc3)c2)cc1	17	10	50*	26*	44*	-2	2	12	mABHD4 conf=23
Nc1cccc2cc(S(=O)(=O)O)ccc12	34*	30	64*	27*	20*	14	15	2	PRMT1 inh conf=17
SMILES	PRMT1 FP inh	rCAG binder	mABHD4 FP	TCR-CD3 inh	SIAE inh	BSA TAMRA ctr	TCR-CD3 inh conf	SIAE confirm	others
O=C(CCN1CCc2ccccc21)c1ccc2c(c1)OCCO2	4	6	-3	3	1	.	.	.
O=c1oc2ccccc2nc1/C=C(\O)c1ccccc1	18	3	23	4	-3	.	.	.
COc1ccc(/C=N/NS(=O)(=O)c2ccc(F)cc2)cc1CN1CCSCC1	7	2	3	7	8	.	.	.
COc1ccc2c(c1)cc(C(=O)N/N=C/c1c(O)c(C(=O)O)cc3ccccc13)n2C	2	91*	19	37*	39*	-17	45*	6	rCAG bind conf=89*;dCAG dye counter=68*
COc1ccccc1C(=O)NNC(=O)c1ccc2ccccc2c1O	2	9	25	32*	20*	1	38*	5
Oc1ccc(NCc2cccs2)cc1	20	2	54*	21*	20*	2	6	9	mABHD4 conf=11
O=C(NNC(=O)c1ccc2ccccc2c1O)Nc1ccc(F)cc1	-2	8	7	32*	26*	-5	29*	2
COc1cc2c(cc1NC(=O)CSc1nnc(COc3ccccc3)n1Cc1ccco1)oc1ccccc12	6	13	-5	.	0	.	.	.
CCOc1cccc(CNc2ccc(O)cc2)c1OCc1ccccc1Cl	10	11	55*	24*	30*	-8	-1	10	mABHD4 conf=31*
COc1cccc(-n2c(SCc3cc(=O)oc4cc(O)c(O)cc34)nc3ccccc3c2=O)c1	10	65*	25	19*	32*	-13	32*	-13	rCAG bind conf=70*;dCAG dye counter=33*
CN1C(=O)NC(c2ccccc2[N+](=O)[O-])C2=C1CCCC2=O (stereo unspecified)	36*	-27	89*	85*	54*	62*	44*	80*	mABHD4 conf=56*
O=C1NC(=O)C([N+](=O)[O-])=C(O)C1=O	-2	1	-1	5	-1	.	.	.
